Data taken from PubChem BioAssay AID488936 (Broad Institute, 2010).
Active and inactive are the calls of the source.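 Rule for the calls: active = compounds lowering caspase luminescence whose fitted AC50 is at most ten times their top valid dose; inconclusive = flat partial inhibition or a poor quality curve fit; inactive = the rest.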

system: not listed separately; assay: suppressors of cytokine-driven caspase-3/7 activity, dose response, orthogonal assay for beta-cell apoptosis inhibitor project, INS-1E rat cells, dry powder, set 2 (AID 488936); conditions: INS-1E cytokine-induced caspase-3/7 luminescence, 48 h; at 23.5 µM (top of the series)
In short: (§1)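 Assay system: rat INS-1E insulinoma cells; Reagent: IFN-gamma, TNF-alpha and IL-1β cytokine cocktail; Control set: SAHA positive control; Measure: IC50 of caspase-3/7 activity from concentration-response curve; Detection: Luciferase-based luminescence, Caspase-Glo 3/7 reagent; Times: 48 h cytokine and compound exposure, 1 h detection.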

SMILES | activity change, negative = inhibition
C[C@@H]1CN([C@@H](C)CO)C(=O)c2cccc(NC(=O)Nc3cccc4ccccc34)c2O[C@H]1CN(C)C(=O)Nc1ccc(C(F)(F)F)cc1 | 45.3% (inactive)
COc1ccc(S(=O)(=O)N(C)C[C@@H]2Oc3c(cccc3N(C)C)C(=O)N([C@@H](C)CO)C[C@H]2C)cc1 | -4.48% (inactive)

same assay, conditions: INS-1E cytokine-induced caspase-3/7 luminescence, 48 h; at 26 µM (top of the series)

SMILES | activity change, negative = inhibition
COc1ccc(S(=O)(=O)N(C)C[C@@H]2Oc3c(NC(=O)c4nc5ccccc5s4)cccc3C(=O)N([C@@H](C)CO)C[C@H]2C)cc1 | -4.53% (inactive)
COc1ccc(S(=O)(=O)N(C)C[C@@H]2Oc3c(NC(=O)c4ccc(-c5nccs5)cc4)cccc3C(=O)N([C@@H](C)CO)C[C@H]2C)cc1 | 6.99% (inactive)
C[C@@H]1CN([C@@H](C)CO)C(=O)c2cccc(NC(=O)Nc3cccc4ccccc34)c2O[C@H]1CN(C)C(=O)Nc1ccc(F)cc1 | 19.9% (inactive)

system: INS-1E cytokine-induced caspase-3/7 luminescence, 48 h; assay: as above; conditions: not given
In short: as §1

SMILES | AC50
COc1ccc(S(=O)(=O)N(C)C[C@@H]2Oc3c(NC(=O)Nc4cccc5ccccc45)cccc3C(=O)N([C@H](C)CO)C[C@H]2C)cc1 | > 23.5 µM (inactive)
C[C@@H]1CN([C@@H](C)CO)C(=O)c2cccc(NC(=O)Nc3cccc(Cl)c3Cl)c2O[C@H]1CN(C)S(=O)(=O)c1ccc2c(c1)OCCO2 | > 26 µM (inactive)
COc1ccc(S(=O)(=O)N(C)C[C@@H]2Oc3c(NC(=O)Nc4ccccc4)cccc3C(=O)N([C@@H](C)CO)C[C@H]2C)cc1 | > 26 µM (inactive)
C[C@@H]1CN([C@@H](C)CO)C(=O)c2cccc(NC(=O)Nc3cccc4ccccc34)c2O[C@H]1CN(C)S(=O)(=O)c1ccc2c(n1)N(C)CCO2 | > 26 µM (inactive)
